Sampled rows, rich in hits. Any-hit rate of the full collection: about 2.8%.
Rtt109 HAT inh = inhibitors of Candida albicans Rtt109/Vps75 histone acetyltransferase; 330,000 tested, 0.16% active; inhibition, % at 34.9 µM; Q5AAJ8; purified Rtt109/Vps75, ThioGlo CoA-SH fluorescence, 4 h;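 active = inhibition of at least 50% in every replicate; inconclusive = best replicate reaches 50% inhibition but some replicates fall short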
NR3A LBD binder = modulates the human NR3A ligand-binding domain; NR3A LBD differential scanning fluorimetry, Tm shift; 0% = protein alone, 100% = glycine-bound protein; Tm shift relative to glycine control, % at 25 µM; 340,000 tested, 2.5% active; AID 1259313;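 active = melting temperature shift of at least 10% of the positive control shift, at one fixed dose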
JMJD2C inh = inhibitors of human GASC-1 (JMJD2C) demethylase. Q9H3R0. GST-JMJD2C(1-420) H3K9me3 demethylation, DELFIA europium. inhibition, % at 2.35 µM. 330,000 tested, 0.069% active. AID 2099;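 active = more than half of a compound's replicate wells show inhibition beyond 50%, single wells judged on their own value; inconclusive = some, but no more than half, of replicates pass 50% inhibition; inactive = no replicate passes 50% inhibition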;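 note: signal counts dimethyl H3K9 product captured on neutravidin plate; 0% = median of DMSO wells and 100% = 0.3 times that DMSO median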
Target sequence (Q9H3R0 1-420 limits assumed): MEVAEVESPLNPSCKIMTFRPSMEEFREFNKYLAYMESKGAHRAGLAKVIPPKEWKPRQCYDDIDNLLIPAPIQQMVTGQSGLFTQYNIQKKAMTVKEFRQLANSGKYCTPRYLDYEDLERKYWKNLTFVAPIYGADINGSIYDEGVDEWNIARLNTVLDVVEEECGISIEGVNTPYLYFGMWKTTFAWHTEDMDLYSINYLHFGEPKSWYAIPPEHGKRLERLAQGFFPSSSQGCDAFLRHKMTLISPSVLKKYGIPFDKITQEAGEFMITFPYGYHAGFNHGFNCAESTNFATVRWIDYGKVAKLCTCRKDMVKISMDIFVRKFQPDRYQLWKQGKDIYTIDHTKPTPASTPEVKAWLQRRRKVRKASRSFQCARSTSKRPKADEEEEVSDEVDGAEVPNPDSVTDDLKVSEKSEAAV
T cell modulator = modulates CD8 T cell binding to vesicles; 2C CD8+ T cell-vesicle binding, flow cytometry; hits give low values; 330,000 tested, 0.068% active; AID 2052; response (vesicle binding), % at 7 µM;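 active = response, share of CD8 T cells binding vesicles, and their 90th percentile fluorescence all below set limits, cut at about 80% in these data, passing the limit was not always enough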;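 note: values below 100% mean blocked vesicle binding to the CD8+ T cells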
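Assay system – 2C mouse CD8+ T cells · Also added – QL9-loaded Drosophila micro-vesicles · Timing – Cell–vesicle co-incubation 1.5 h at 37 °C, staining 20 min on ice · Signal – flow cytometry of vesicle-bound cells · Measure – percent CD8+ FL2 mean versus row control · Controls – Peptide-free naked vesicles (low) and QL9 vesicles with 0.7% DMSO vehicle (high)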
* marks the source's active call; other numbers are inactive results.

For Cc1cccc(C)c1NC(=O)CCc1nnc2ccc(N3CCCC3)nn12 the results were Rtt109 HAT inh -3, NR3A LBD binder 6, JMJD2C inh -4 and T cell modulator 583.
Oc1ccc(Br)cc1-c1cc(-c2ccccc2Cl)[nH]n1 was read as Rtt109 HAT inh 8, NR3A LBD binder 23*, JMJD2C inh 8 and T cell modulator 368.
`O=C(Nc1ccc(Oc2ccc(Br)cc2)cc1)C1=CC=CN2CCS(=O)(=O)N=C12` gave Rtt109 HAT inh -1, NR3A LBD binder 1, JMJD2C inh -1 and T cell modulator 622.
CC(C)CNC(=O)CCCc1c[nH]c2ccccc12 was read as Rtt109 HAT inh -8, NR3A LBD binder 0, JMJD2C inh -2 and T cell modulator 539.
Screening CC(=O)c1ccc(NC(=O)CSc2nnc(NC(=O)c3ccco3)s2)cc1 returned Rtt109 HAT inh -5, NR3A LBD binder 19*, JMJD2C inh -1 and T cell modulator 803.
O=c1[nH]c(NNC(=S)NCc2ccccc2)nc2c1C1(CCCCC1)Cc1ccccc1-2 was read as Rtt109 HAT inh 6, NR3A LBD binder 26*, JMJD2C inh -1 and T cell modulator 237.
`CC(Sc1nc2ccccc2[nH]1)C(=O)NC1CCCCC1C` (stereo not given) gave Rtt109 HAT inh 3, NR3A LBD binder 0, JMJD2C inh 8 and T cell modulator 49*.
Screening Cc1cc(C)nc(SCC(=O)n2c3c(c4ccccc42)CCCC3)n1 returned Rtt109 HAT inh -2, NR3A LBD binder 13*, JMJD2C inh 0 and T cell modulator 148.
For O=C(Nc1ccc2c(c1)Cc1ccccc1-2)c1ccco1 the results were Rtt109 HAT inh 2, NR3A LBD binder 22*, JMJD2C inh 5 and T cell modulator 488.
For O=[N+]([O-])c1cccc(SSc2cccc([N+](=O)[O-])c2)c1 the results were Rtt109 HAT inh -6 and NR3A LBD binder 3.
`O=C(NCc1ccco1)c1ccc2[nH]c(=O)c(=O)[nH]c2c1` gave Rtt109 HAT inh -2, NR3A LBD binder -1, JMJD2C inh 13 and T cell modulator 419.
Screening Cc1ccccc1OC(C)C(=O)N1CCN(c2ccccn2)CC1 (stereo not given) returned Rtt109 HAT inh 0, NR3A LBD binder 1, JMJD2C inh -7 and T cell modulator 250.
CCOc1ccc(-c2c(C(=O)N/N=C/c3ccc(O)cc3)nnn2-c2nonc2N)cc1 was read as Rtt109 HAT inh 8, NR3A LBD binder 8, JMJD2C inh -18 and T cell modulator 691.
Cc1ccc2nc(-c3ccc(NC(=S)NCC(C)(C)CN(C)C)cc3)sc2c1 was read as Rtt109 HAT inh -5 and NR3A LBD binder -1.
Screening Cc1ccc(-c2ccnc(-c3ccc(O)cc3)n2)cc1 returned NR3A LBD binder -11, JMJD2C inh 17 and T cell modulator 190.
For COc1ccc(C(=O)N2CCN(c3ccc(C(C)=O)cc3)CC2)cc1S(=O)(=O)N1CCCC1 the results were Rtt109 HAT inh 0, NR3A LBD binder 0, JMJD2C inh -4 and T cell modulator 594.
Screening Cc1cc2c(cc1C)CSC(c1c(O)ccc3ccccc13)SC2 returned Rtt109 HAT inh 7, NR3A LBD binder 27*, JMJD2C inh 6 and T cell modulator 340.
Screening COc1ccc(CCNC(=O)CSc2nn(-c3ccccc3)c(=S)s2)cc1OC returned Rtt109 HAT inh -3, NR3A LBD binder 19*, JMJD2C inh 5 and T cell modulator 660.
Cc1cccc(NC(=O)CCCN=C2NS(=O)(=O)c3ccccc32)c1C was read as Rtt109 HAT inh 4, NR3A LBD binder 0, JMJD2C inh -3 and T cell modulator 426.
For CC(OC(=O)c1cc(Br)ccc1O)C(=O)Nc1ccc(S(=O)(=O)N2CCCC2)cc1 (stereo not given) the results were Rtt109 HAT inh 16, NR3A LBD binder 11*, JMJD2C inh -3 and T cell modulator 242.
Screening Cc1nn(C)cc1C(=O)Nc1cc(Oc2ccc(Cl)cc2)cc([N+](=O)[O-])c1 returned Rtt109 HAT inh -4, NR3A LBD binder 17*, JMJD2C inh 8 and T cell modulator 404.
Screening O=C(CSc1ccccc1)Nc1ccc(C(=O)Nc2ccc(O)cc2)cc1 returned Rtt109 HAT inh 5, NR3A LBD binder 25* and JMJD2C inh -20.
Cn1c(=O)c2ncn(C)c2n(C)c1=O was read as Rtt109 HAT inh 16 and NR3A LBD binder -1.
O=C(O)c1ccc(/C=C/c2ccc3cccc(O)c3n2)cc1 was read as Rtt109 HAT inh -3, NR3A LBD binder 0 and JMJD2C inh 2.
O=C(COc1ccccc1F)Nc1cc(S(=O)(=O)Nc2cccc(Cl)c2)ccc1O was read as Rtt109 HAT inh 1, NR3A LBD binder 27*, JMJD2C inh 7 and T cell modulator 353.
For O=C(NCCNC(=O)Nc1ccc(Cl)cc1)Nc1ccc(Cl)cc1 the results were Rtt109 HAT inh 2 and NR3A LBD binder 22*.
For Clc1nnc2c3ccccc3ccn12 the results were Rtt109 HAT inh 0 and NR3A LBD binder 0.
`CCOC(=O)c1c(N/N=C/c2cccnc2)n[nH]c1C` gave Rtt109 HAT inh -8, NR3A LBD binder 0, JMJD2C inh 6 and T cell modulator 364.
`Nc1c(Cl)ncnc1N/N=C/c1ccnc2ccccc12` gave Rtt109 HAT inh 3, NR3A LBD binder 13*, JMJD2C inh 6 and T cell modulator 314.
For Cc1ccc(C#N)c(SCc2nnc(-c3ccc(Cl)cc3)o2)n1 the results were Rtt109 HAT inh 58*, NR3A LBD binder 2, JMJD2C inh 0 and T cell modulator 401.
For Cc1ccc2nc(-c3sc4nc(C)cc(C)c4c3N)[nH]c2c1 the results were Rtt109 HAT inh -145, NR3A LBD binder 15*, JMJD2C inh 2 and T cell modulator 306.
Cc1cc(C)cc(NC(=O)CCNS(=O)(=O)c2cc(Br)cnc2N)c1 was read as Rtt109 HAT inh 4, NR3A LBD binder 12*, JMJD2C inh 3 and T cell modulator 427.
Screening COc1cc(-c2nnc(SCC(=O)OC3CCCCC3)o2)cc(OC)c1OC returned Rtt109 HAT inh 59*, NR3A LBD binder 1, JMJD2C inh -15 and T cell modulator 398.
`Cc1nc2ccccc2cc1C(=O)N/N=C/c1ccco1` gave Rtt109 HAT inh 2, NR3A LBD binder 5, JMJD2C inh 4 and T cell modulator 170.
For c1ccc(-c2nccc(-c3ccco3)n2)nc1 the results were Rtt109 HAT inh -5, NR3A LBD binder 1, JMJD2C inh -9 and T cell modulator 288.
O=C(/C=C/c1ccc(O)c(O)c1)c1ccccc1O was read as Rtt109 HAT inh 0, NR3A LBD binder 25*, JMJD2C inh -18 and T cell modulator 338.
